The values below come from ChEMBL document CHEMBL4513216, “Probing the Open Global Health Chemical Diversity Library for Multistage-Active Starting Points for Next-Generation Antimalarials” (ACS Infect Dis, 2020).

A short description of this data set: Toxicity liver stage against HepG2, at 10uM. The conditions noted are these: human, HepG2-A16-CD81EGFP cells; read-out: INHIBITION
It counts as cell-based. More on the design: test concentration 10 uM, cell line HepG2-A16-CD81EGFP. The method, boiled down:
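Uninfected HepG2-A16-CD81EGFP cells, 3 × 10^3 per well, 1536-well, plated on prespotted compound at 10 μM final, parasite-free screening media added to match infected plates; puromycin 10 μM positive, DMSO 0.5% negative; run in parallel with 48 h PbLuc assay at 37 °C, 5% CO2; viability by CellTiter-Glo luminescence, normalized to controls.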
Regarding `CC(C)Oc1ccc(CC2=N[C@](C)(CO)CO2)cc1`, the cytotoxicity at 10 µM worked out at 16.3%.

Take `COc1cccc(C(O)CN2CCN(c3cccc(C)c3)CC2)c1` (stereo not drawn): the cytotoxicity at 10 µM was -3.85%.

As for `COc1nn(C)cc1C(=O)NCC1(O)CCOCC1`, the cytotoxicity at 10 µM was -14.7%.

Consider `CC(C)(C)C(=O)NCc1cnn2ccccc12`, for which the cytotoxicity at 10 µM was -10.6%.

For `CCN1C[C@@H]2CN(C(=O)C3CC=CC3)C[C@@H]2C1=O`, the cytotoxicity at 10 µM amounted to 2.35%.

With `CC1N(CC2CC2)C(=O)COC12CCN(C(=O)c1cnccn1)CC2` (stereo not drawn), the cytotoxicity at 10 µM was -2.57%.

`CC(C)NC(=O)C1CCC2(CCN(c3ncccn3)CC2)CO1` (stereo not drawn): the cytotoxicity at 10 µM amounted to 0.442%.

Take `O=C(COc1coc(CN2CCCCC2)cc1=O)c1ccccc1`: the cytotoxicity at 10 µM was found to be 8.44%.

For the molecule `O=C1COc2ccc(S(=O)(=O)N3CCOCC3)c3c2N1CCC3`, the cytotoxicity at 10 µM is 7.55%.

For `O=C(NCc1ccco1)N1CCCCC1c1nc(C2CC2)no1` (stereo not drawn), the cytotoxicity at 10 µM is -7.86%.

Consider `Cc1noc([C@@]23CCO[C@@H]2CCN(C(=O)C2CCOCC2)C3)n1`, for which the cytotoxicity at 10 µM was determined as 1.68%.

As to `CC(=O)N1CC[C@H]2OCC[C@@]2(C(=O)NCc2ccco2)C1`, the cytotoxicity at 10 µM was found to be 0.253%.

Take `COc1cccc(S(=O)(=O)N2CCn3cnc(COCC4CC4)c3C2)c1`: the cytotoxicity at 10 µM was -18.9%.

For the molecule `CC(Cn1cc(Br)cn1)C(=O)Nc1ccn(C)n1` (stereo not drawn), the cytotoxicity at 10 µM is -4.49%.

With `COC(=O)c1ccnn1COc1ccc(Cl)cc1`, the cytotoxicity at 10 µM was -14.8%.

Regarding `CCNC(=O)[C@H]1CN(Cc2ccccc2)C[C@@H]1C(=O)c1ccccc1`, the cytotoxicity at 10 µM was 3.08%.

For `Cc1nn(C)c(C)c1-c1ccc(=O)n(C(C)C(=O)NCc2ccco2)n1` (stereo not drawn), the cytotoxicity at 10 µM worked out at 6.93%.

With `c1cc(C2CN(C3CCCCC3)C2)n[nH]1`, the cytotoxicity at 10 µM turned out to be 4.18%.

On to `CNC(=O)CCc1cc(C2CCN(c3cnccn3)CC2)nc(C)n1`, for which the cytotoxicity at 10 µM is -4.65%.

Take `CNc1cccc(C2CCCN(Cc3ncc[nH]3)C2)n1` (stereo not drawn): the cytotoxicity at 10 µM is -18%.

On to `CC(=O)N1CCCC(c2ccccn2)C1` (stereo not drawn), for which the cytotoxicity at 10 µM was -23.7%.

Consider `NC(=O)C1(c2cnccn2)CCCN1Cc1cccc(Cl)c1` (stereo not drawn), for which the cytotoxicity at 10 µM was -2.5%.

As for `CCOc1cccnc1C(=O)N1CCCN(c2nc(C)cs2)CC1`, the cytotoxicity at 10 µM came to 5.6%.

On to `O=C(Cc1cccc(F)c1F)NC1COc2ccccc2C1=O` (stereo not drawn), for which the cytotoxicity at 10 µM was 10.4%.

In the case of `Cc1cnn(CC(=O)Nc2cc(-n3nnnc3C3CC3)ccc2F)c1`, the cytotoxicity at 10 µM is -5.46%.

Consider `CCC(c1ccc(F)cc1)S(=O)(=O)CCO` (stereo not drawn), for which the cytotoxicity at 10 µM was -136%.

As for `COCCN(Cc1ccc(C)o1)C(=O)Nc1ncc(C)s1`, the cytotoxicity at 10 µM was found to be 10%.

In the case of `Cc1nsc(N2CCCN(C(=O)CCc3ccsc3)CC2)n1`, the cytotoxicity at 10 µM came out at 3.8%.

For `N#Cc1cccc(S(=O)(=O)N(CC2CCC2)c2cn[nH]c2)c1`, the cytotoxicity at 10 µM is 10.9%.

With `CCc1noc(C(C)N2CCCN(Cc3noc(C4CC4)n3)CC2)n1` (stereo not drawn), the cytotoxicity at 10 µM is -6.87%.

On to `CC(CNC(=O)OC(C)(C)C)N(C)C(=O)COc1ccccc1C#N` (stereo not drawn), for which the cytotoxicity at 10 µM is 1.39%.

Regarding `O=C(NCCCn1cccn1)c1nc2ccccc2[nH]1`, the cytotoxicity at 10 µM was -7.16%.

With `CC(C)NC(=O)NC(C)c1nc(-c2ccccc2)cs1` (stereo not drawn), the cytotoxicity at 10 µM is -11.1%.

Consider `O=C(c1sccc1C1CC1)N1CCCN(c2cccnn2)CC1`, for which the cytotoxicity at 10 µM was -8.67%.

For `Cc1ccc(-n2cc(C(=O)N3CCn4c(C)nnc4C3)nn2)cc1`, the cytotoxicity at 10 µM is -141%.

On to `Cc1ncsc1C(=O)N1CCN(Cc2cscn2)CC1`, for which the cytotoxicity at 10 µM is -2.65%.

For the molecule `CCOCC(=O)Nc1cc(C)cnc1OC`, the cytotoxicity at 10 µM turned out to be 4.04%.

As for `CC(CC(=O)NCCS(N)(=O)=O)C1CCCCC1` (stereo not drawn), the cytotoxicity at 10 µM is -9.52%.

With `N#Cc1ccc(OCCn2cccn2)cc1`, the cytotoxicity at 10 µM is 11.2%.

`COc1ccccc1-c1cc(NC(=O)COCC2CC2)[nH]n1`: the cytotoxicity at 10 µM is -116%.

Consider `CC(Cn1cccn1)NCCS(=O)(=O)c1ccccc1` (stereo not drawn), for which the cytotoxicity at 10 µM is -3.63%.

Regarding `CCN(CCC(=O)OC)C(=O)c1cc(F)cc2[nH]cnc12`, the cytotoxicity at 10 µM is -7.37%.

For `COc1ccc(C(N)=O)cc1NCc1ncc(C(C)(C)C)o1`, the cytotoxicity at 10 µM was -8.2%.

In the case of `CC(O)CN1CCC(CNCc2ccc(C#N)cc2)CC1` (stereo not drawn), the cytotoxicity at 10 µM came out at 8.83%.

For `COC(=O)CNC(=O)C12CCC(=O)N1c1cc(Cl)ccc1S2` (stereo not drawn), the cytotoxicity at 10 µM was -0.748%.

With `CCn1nc2c(cc1=O)CN(Cc1nc(N)c3ccccc3n1)CC2`, the cytotoxicity at 10 µM is -5.59%.

Regarding `COCC(=O)N1CC(C(=O)NCC2CC2)C2(CCOCC2)C1` (stereo not drawn), the cytotoxicity at 10 µM was -105%.

Take `Cc1noc([C@]23COC[C@H]2CN(C(=O)N2CCCC2)C3)n1`: the cytotoxicity at 10 µM was -103%.

Turning to `Cn1cccc1C(=O)N1CCO[C@@H]2CN(Cc3ccco3)C[C@@H]2C1`, the cytotoxicity at 10 µM was -97.3%.

Regarding `CNC(=O)NCC1CCC2(CCN(c3ncccn3)CC2)CO1` (stereo not drawn), the cytotoxicity at 10 µM was -107%.

On to `O=C(c1ccno1)N1CCn2cc(CN3CCCCC3)nc2C1`, for which the cytotoxicity at 10 µM was -77.2%.

For the molecule `C[C@@H]1C[C@@H]2CCN(Cc3ccncc3)C[C@H]2O1`, the cytotoxicity at 10 µM was -72.9%.

For `C[C@H]1C[C@@H]2CCN(Cc3ccccn3)C[C@H]2O1`, the cytotoxicity at 10 µM is 5.66%.

On to `COC(C)(C)C(=O)N1Cc2cnc(C(C)(C)C)nc2C1`, for which the cytotoxicity at 10 µM was -121%.

`COc1cccc(OCCc2cncc(C(N)=O)c2)c1`: the cytotoxicity at 10 µM is -135%.

As to `CCC1CN(C(=O)c2cc(CN(C)CCc3ccccc3)on2)CCO1` (stereo not drawn), the cytotoxicity at 10 µM is -4.12%.

In the case of `Cc1ccnc(N2CCCC(c3nccn3C(C)C)C2)n1` (stereo not drawn), the cytotoxicity at 10 µM is -9.63%.

On to `Cc1nc(CN(C)Cc2csc(-c3cccs3)n2)co1`, for which the cytotoxicity at 10 µM was -6.06%.

For `Cc1oc(-c2cccc(F)c2F)nc1CN(C)CCC(C)(C)O`, the cytotoxicity at 10 µM was -4.47%.

`Cc1nc(NCC(O)CN2CCCCCC2)c2c(C)noc2n1` (stereo not drawn): the cytotoxicity at 10 µM was -5.78%.

Regarding `CCCN1CCCn2nc(CNC(=O)CC3CCS(=O)(=O)C3)cc2C1` (stereo not drawn), the cytotoxicity at 10 µM is -2.1%.

In the case of `NC(=O)C1CCCN(c2ncnc3c2Cc2ccccc2OC3)C1` (stereo not drawn), the cytotoxicity at 10 µM was -5.64%.

Turning to `CN1CCCN(c2cnn(Cc3ccc(C(C)(C)C)cc3)c(=O)c2)CC1`, the cytotoxicity at 10 µM stood at 11.1%.

With `CC(=O)NCCC1CCCCN1S(=O)(=O)c1cccc(Cl)c1` (stereo not drawn), the cytotoxicity at 10 µM was -125%.

As for `Cc1nn(C)c(C)c1NC(=O)c1cccc(CN2C[C@H]3CC[C@@H](C2)N3)c1`, the cytotoxicity at 10 µM was -0.277%.

Regarding `CC(=O)NCCc1cn(-c2cc(F)ccc2C)cn1`, the cytotoxicity at 10 µM is -1.47%.

On to `CC(C)c1nc(CN(C)Cc2ncccc2C(=O)O)cs1`, for which the cytotoxicity at 10 µM is -15.3%.

Turning to `O=C(CCc1nc(Cl)n[nH]1)N[C@H]1CC[C@H]1NC1Cc2ccccc2C1`, the cytotoxicity at 10 µM was -1.74%.

For the molecule `O=C(NCCN1CCNC1=O)c1cnc(-c2cccnc2)nc1`, the cytotoxicity at 10 µM is -0.885%.

`CC(C)c1ncc(S(C)(=O)=O)c(C2CCCNC2)n1` (stereo not drawn): the cytotoxicity at 10 µM was -1.34%.

For the molecule `COC(=O)CCC(=O)N1CCc2[nH]nc(-c3ccc(F)c(F)c3)c2C1`, the cytotoxicity at 10 µM was 0.604%.

For `C1CC(c2noc(C3CC3)n2)N(Cc2nnc(C3CC3)o2)C1` (stereo not drawn), the cytotoxicity at 10 µM was -5.83%.

In the case of `Cc1nnc(NC(=O)CN2CCCC(Cn3cncn3)C2)s1` (stereo not drawn), the cytotoxicity at 10 µM was 1.71%.

Take `Cc1cnn(CC2CN(CC(=O)N3CCc4ccccc43)CCO2)c1` (stereo not drawn): the cytotoxicity at 10 µM is -0.77%.

In the case of `Cc1nc(C(=O)N2CCCC2c2c(C)nn(C)c2C)ccc1C#N` (stereo not drawn), the cytotoxicity at 10 µM was -6.16%.

In the case of `O=C(CCc1ccccc1F)NS(=O)(=O)c1ccc2c(c1)OCCCO2`, the cytotoxicity at 10 µM was -3.2%.

Turning to `Cc1cc(C)n(C2CN(CC(=O)N3CCOCC3)C2)n1`, the cytotoxicity at 10 µM is -3.2%.

As to `CCN(Cc1ccc2c(c1)OCCO2)C(=O)NCc1nc(C)cs1`, the cytotoxicity at 10 µM worked out at 1.47%.

For the molecule `Cc1nnc(N2CCC(CNC(=O)OC(C)(C)C)CC2)c(C#N)c1C`, the cytotoxicity at 10 µM was 2.6%.

For the molecule `O=C(C1CN(Cc2ccsc2)Cc2ccnn2C1)N1CCCC1` (stereo not drawn), the cytotoxicity at 10 µM was -6.93%.

Regarding `COCCC(=O)N1CC2(CCN(Cc3cccc(Cl)c3)CC2)C1`, the cytotoxicity at 10 µM came to 5.63%.

In the case of `CCN(CC)c1ncc2c(c1C(=O)O)CCN(C1CCOC1)C2` (stereo not drawn), the cytotoxicity at 10 µM was determined as 15.7%.

As for `O=C(NC1CC1)N1CCc2ncc(CN3CCOCC3)n2CC1`, the cytotoxicity at 10 µM was -76.5%.

For `C1CN(CC2CC2)C(COCC2CC2)c2nnn(CC3CC3)c21` (stereo not drawn), the cytotoxicity at 10 µM was -3.66%.

Turning to `Cn1cnc2c1C(COCc1ccccc1)N(Cc1ccncc1)CC2` (stereo not drawn), the cytotoxicity at 10 µM was -1.99%.

Consider `Cc1ccc(CN2CCOC3(CCN(C(=O)N4CCCC4)CC3)C2)cc1`, for which the cytotoxicity at 10 µM stood at 5.7%.

In the case of `CCOC1COC2(CCN(c3ccccn3)CC2)C1` (stereo not drawn), the cytotoxicity at 10 µM was 3.77%.

As to `O=C(NCc1ccco1)[C@H]1COC[C@H]2CN(Cc3ccccn3)C[C@H]21`, the cytotoxicity at 10 µM is -72.4%.

As to `Cc1cnnn1Cc1ncn2c1CN(Cc1cccs1)CCC2`, the cytotoxicity at 10 µM worked out at 3.58%.

Turning to `CC(C)OCc1ncn2c1CN(Cc1cccs1)CCC2`, the cytotoxicity at 10 µM stood at 8.44%.

In the case of `CC(NCc1ccncc1)c1ccc(N2CCN(C)CC2)c(F)c1` (stereo not drawn), the cytotoxicity at 10 µM worked out at 27.8%.

Consider `Cc1ccc(N2CC3(CCN(Cc4nccn4C)C3)CC2=O)s1` (stereo not drawn), for which the cytotoxicity at 10 µM was -81.9%.

For the molecule `c1cc(C2CC2)n2cnc(C3CN(Cc4nccs4)CCO3)c2c1` (stereo not drawn), the cytotoxicity at 10 µM turned out to be 1.49%.

In the case of `O=C(CC1CC1)N1C[C@@H]2CCN(c3cnccn3)C[C@@H]2C1`, the cytotoxicity at 10 µM was 5.03%.

On to `CCN1CCO[C@@H]2CN(S(=O)(=O)c3cccs3)CC[C@@H]2C1`, for which the cytotoxicity at 10 µM was found to be 4.82%.

In the case of `CN(C)Cc1noc2c1CN(Cc1ccsc1)CC2`, the cytotoxicity at 10 µM was -2.88%.

As for `CC(c1ccccc1)n1cc2nc(N(C)C)[nH]cc-2c1=O` (stereo not drawn), the cytotoxicity at 10 µM is -25.5%.

Turning to `Cn1nc(Br)c2c(NCCN)ncnc21`, the cytotoxicity at 10 µM amounted to 20.2%.
